Env fusion inh – HIV envelope-mediated fusion inhibition. HeLa-JRFL Env/CEM21 cell fusion, luciferase. inhibition, % at 12.3 µM. AID 651610. 1.1% of 360,000 active;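 active = mean replicate inhibition score of at least 50 and every replicate individually at or above 50; inconclusive = only one of the two criteria met; inactive = mean below 50 and not all replicates reaching 50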;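 note: 0% = plate neutral controls and 100% = maraviroc near 300 nM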
FGF22 binding – binders of recombinant human FGF22 by thermal shift; Q9HCT0; SYPRO orange fluorescence; percent of sucrose octasulfate shift, DMSO zero; activity (Tm shift, normalised), % at 9.99 µM; 1.5% of 340,000 active;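 active = mean Tm shift, scaled 0 neutral to 100 positive control, at about 1.3% or above, every replicate too, limit read from the data; inconclusive = no clear call, values can overlap the other calls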
Target sequence (Q9HCT0 whole entry, looked up): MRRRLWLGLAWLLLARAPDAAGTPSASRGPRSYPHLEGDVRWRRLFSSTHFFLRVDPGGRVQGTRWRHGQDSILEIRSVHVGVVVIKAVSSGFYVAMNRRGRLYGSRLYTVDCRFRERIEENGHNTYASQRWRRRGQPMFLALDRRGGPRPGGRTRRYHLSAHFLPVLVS
PAX8 inh HTS – PAX8 transcriptional activity inhibition; RMG-I TPO-luciferase reporter, SteadyGlo, 24 h; inhibition, % at 12.6 µM; 1.2% of 360,000 active; AID 652154;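 active = mean replicate inhibition at least 60% with every replicate also reaching 60%; inconclusive = only one of the two criteria is met; inactive = mean below 60% and not all replicates reaching 60%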;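 note: luciferase light reporting Pax8 driven TPO promoter activity; plate controls were median of neutral control wells for no effect and mitoxantrone controls for full effect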
EWS-Fli block – inhibitors of EWS/Fli oncoprotein transcriptional activity; A673 NR0B1-luciferase reporter, viability-normalised; inhibition, % at 12.6 µM; 0.67% of 350,000 active; AID 651661;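 active = mean inhibition of at least 50% after viability correction, with every replicate also passing that limit; inconclusive = mean reaches 50% but only one of two replicates passes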;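 note: firefly luciferase signal divided by Alamar Blue viability fluorescence both relative to DMSO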
PGC1a acetyl inh – PGC1a acetylation modulation, inhibitor mode; U2OS PGC1a acetylation, AlphaScreen anti-acetyl-lysine; with virally co-expressed GCN5 acetyltransferase; inhibition, % at 15.6 µM; 0.17% of 350,000 active;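 active = every replicate shows inhibition of at least 40%; inconclusive = mean inhibition at least 40% but some replicate below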;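 note: 0% = neutral control wells and 100% = positive control wells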
FN deposition inh – fibronectin deposition inhibition. AH1F fibroblasts, Alexa488-fibronectin deposition fluorescence, overnight. inhibition, % at 12.6 µM. AID 743247. 0.086% of 350,000 active;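 active = mean inhibition across replicates of 30% or more, regardless of how many single replicates reach that level; inconclusive = mean under 30% yet at least half of replicates reach 30%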;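 note: positive control wells lacked labelled fibronectin entirely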
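Material: AH1F fibroblasts assembling fluorescent fibronectin matrix; amount: 10000 AH1F cells/well; medium: DMEM, 2% serum; reagent: Alexa488-fibronectin, 24 nM final in well; dosing: single compound dose, delivered by pin transfer; incubation: 1 h adhesion, overnight exposure; detection: fluorescence after three HBSS washes, excitation 485 nm, emission 525 nm; measure: fibronectin deposition inhibition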
The depositor's hits bear a star; ? = inconclusive; · = no result given; ! = not active in a repeat; [ ] = dose if it differs, or a comment. Hits are enriched below; roughly 3.1% of the tested compounds scored in any of these assays.

SMILES	Env fusion inh	FGF22 binding	PAX8 inh HTS	EWS-Fli block	PGC1a acetyl inh	FN deposition inh
CC(=O)N1CCc2c(sc(NC(=O)C3COc4ccccc4O3)c2C(N)=O)C1 (stereo unspecified)	-52	0	-51	-36	3	-4
CCCN(C)C[C@@H]1Oc2cc(C#CCC3CCCC3)ccc2S(=O)(=O)N([C@H](C)CO)C[C@H]1C	39[16.7 µM]	·	71*	43	-8	16
CC(/C=N/NC(=O)c1cc(-c2ccc(Cl)cc2)nc2ccccc12)=C\c1ccco1	-259	·	87*	·	?	-12
O=C(C[C@@H]1C=C[C@@H](NS(=O)(=O)c2ccc(F)cc2)[C@@H](CO)O1)N1CCC(Cc2ccccc2)CC1	16[16.7 µM]	0	15	14	0	-4
CC1(Cc2ccc(C(F)(F)F)nc2)C(=O)Nc2cc(-c3ccccc3Cl)ccc21 (stereo unspecified)	70*	43*	-22	2	-18	-5
Cc1ccc(NC(=O)c2cnccn2)cc1S(=O)(=O)N1CCCCCC1	21	43*	43	6	·	-5
Cc1cc([N+](=O)[O-])nn1CCC(=O)Nc1nccs1	0	43*	20	-2	2	1
Cc1ncc([N+](=O)[O-])n1CC(=O)Nc1ccccc1	-4	43*	5	-8	1	13
C[C@H](CO)N1C[C@H](C)[C@@H](CN(C)S(=O)(=O)c2ccc(Cl)cc2)OCc2cnnn2CCCC1=O	9	0	4	-1	5	4
COc1ccc(NC(=O)C2(C)Cc3c(-c4ccc5c(c4)OCO5)ccnc3O2)cc1 (stereo unspecified)	-26	0	29	53*	0	6
CCc1nnc(N/N=C/c2cc(Br)c(O)cc2O)n1N	8	-1	4	3	-14	1
COc1ccc(S(=O)(=O)N(C)C[C@H]2OCCCC[C@H](C)Oc3ccc(NS(=O)(=O)c4cn(C)cn4)cc3C(=O)N([C@H](C)CO)C[C@@H]2C)cc1	19[16.7 µM]	0	-2	·	-12	4
COc1ccc(-c2csc(Nc3ccc(S(=O)(=O)Nc4cc(C)on4)cc3)n2)cc1C	-7	44*	11	10	5	0
O=C(Nc1ccc(C(F)(F)F)cc1)Nc1ccc2c(c1)[C@H]1C[C@H](CC(=O)N3CCc4ccccc4C3)O[C@H](CO)[C@H]1O2	2[16.7 µM]	1	82*	15	-4	4
O=C(O)CSc1nc2sc3c(c2c(=O)n1-c1ccccc1)CCC3	-1	0	-2	8	7	-5
COC(=O)c1ccc(NC(=O)c2nc(S(=O)(=O)Cc3cccc(C)c3)ncc2Cl)cc1	41	0	26	·	·	53*
O=C(C[C@@H]1C[C@H]2c3cc(NC(=O)C4CCOCC4)ccc3O[C@H]2[C@H](CO)O1)NCc1ccccc1F	87*[16.7 µM]	0	6	1	-7	2
OCCC1CN(Cc2cccc3nccnc23)CCN1Cc1ccc(F)c(F)c1 (stereo unspecified)	-30	44*	5	13	·	-2
CCCC(=O)C1=C(O)C(C(=O)OC)C(C)(C)CC1=Nc1ccc(OC)cc1 (stereo unspecified)	13	42	21	-1	46*	-3
C[C@@H]1CCCCO[C@@H](CN(C)C(=O)NC2CCCCC2)[C@@H](C)CN([C@@H](C)CO)C(=O)c2cc(NC(=O)c3ccccc3)ccc2O1	-15[16.7 µM]	0	·	-6	12	4
N#C[C@@H]1[C@@H](c2ccc(C#CC3CC3)cc2)[C@H](CO)N1S(=O)(=O)c1ccccc1	15[16.7 µM]	0	4	-23	-3	3
CC[C@@]12C(=O)N(c3ccccc3)C(=O)N1[C@H](c1cccc(C)c1)[C@@H]1C(=O)N(Cc3ccccc3)C(=O)[C@@H]12	88*	0	5	-3	3	-1
O=C(NCc1cccc(F)c1)[C@@H]1[C@@H](CO)[C@@H]2Cn3c(ccc(-c4cccnc4)c3=O)[C@H]1N2CC1CC1	67*[16.7 µM]	0	-8	0	·	·
CC(=O)Nc1ccc(/C=C(\C#N)C(=O)NCc2ccccc2)cc1	15	0	15	8	-1	33*
COc1cc(C2C(C#N)=C(N)Oc3n[nH]c(-c4cccnc4)c32)ccc1OCC(N)=O (stereo unspecified)	-22	0	-19	0	12	1
SMILES	Env fusion inh	FGF22 binding	PAX8 inh HTS	EWS-Fli block	PGC1a acetyl inh	FN deposition inh
COc1ccc(C(=O)NCC(=O)N2CCCC(C)C2)cc1OC (stereo unspecified)	-22	43*	0	8	·	5
O=S(=O)(N[C@@H]1CC[C@@H](CCNS(=O)(=O)c2ccccc2Cl)O[C@H]1CO)c1ccccc1	11[16.7 µM]	0	-9	-1	62*	·
Cc1ccc(-c2ccc([C@H]3[C@@H](CO)N4CCCCN(C(=O)Nc5cccc(F)c5)C[C@@H]34)cc2)cc1	·	·	11	20	9	·
O=C(O)c1cccc(Nc2nc(N3CCOCC3)nc(N3CCOCC3)n2)c1	-6	·	·	·	-101	4
Cc1ccc(C(=O)CC(=O)c2cc(Cl)ccc2O)cc1	-55	·	·	·	-9	-7
COc1cccc(C2(O)CC(C(F)(F)F)=NN2C(=O)c2ccccn2)c1 (stereo unspecified)	-29	43*	-83	-38	-2	-6
Cc1cc(N=O)c(C)cc1O	·	0	·	2	-18	·
O=C(CN1C(=O)NC(Cc2c[nH]c3ccccc23)C1=O)Nc1ccccc1Br (stereo unspecified)	-47	0	5	6	6	4
Cn1c(=O)c2c(nc(Br)n2Cc2ccc3ccccc3c2)n(C)c1=O	58*	·	·	·	15	-3
Cc1cccc(N/C=C/C(=C(C#N)C#N)N(C)C)c1	·	·	·	·	10	·
CC(C)C#Cc1cnc2c(c1)C(=O)N([C@@H](C)CO)C[C@H](C)[C@H](CN(C)Cc1cncnc1)O2	·	0	-1	-9	5	·
c1ccc(CNc2ncnc3ccccc23)cc1	106*!	0	-26	5	11	4
COc1cccc(C#Cc2ccc([C@@H]3[C@@H](C#N)N(C(=O)C4CCC4)[C@@H]3CO)cc2)c1	-5[16.7 µM]	0	9	-11	-6	-5
Cc1ccc(S(=O)(=O)N(C)C[C@@H]2OCCCC[C@H](C)Oc3ccc(NS(=O)(=O)c4ccc(F)cc4)cc3C(=O)N([C@H](C)CO)C[C@@H]2C)cc1	-25[16.7 µM]	0	70*	-2	-2	-7
O=C(c1ccc(F)cc1)N1C[C@@H]2N[C@H](C1)C2c1ccc(-c2cncnc2)cc1 (stereo partly specified)	·	·	4	-5	-2	-7
COCCNC(=O)CSc1nccn1Cc1ccc2c(c1)OCO2	-3	43*	-21	3	4	1
CN(C)C(=O)C[C@@H]1C=C[C@H](NS(=O)(=O)c2ccccc2)[C@@H](CO)O1	-6[16.7 µM]	·	-8	5	4	-9
COc1ccc(/C=N/NC(=O)c2cccc(NC(=O)c3ccccc3Cl)c2)cc1OC	32	43*	19	-2	5	-5
Cc1ccc(S(=O)(=O)Nc2cccc3c2O[C@@H](CN(C)Cc2ccc(Oc4ccccc4)cc2)[C@@H](C)CN([C@H](C)CO)C3=O)cc1	-9[16.7 µM]	0	90*	-12	-6	·
Cc1cccc(N/C(N)=N/c2nc(C)cc(=O)[nH]2)c1	-3	43*	-1	0	0	6

Source: PubChem
